# Assay results as given in ChEMBL document CHEMBL4689842, “EUbOPEN Chemogenomics Library wave 1” (2021).
# Tested on: U2OS
# Assay: Multiplex assay against U2OS
# Format: toxicity, cell-based
# Settings: human
# Method in brief: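 Cells were classed with CellPathfinder machine-learning gating, first as Hoechst high-intensity objects or normal cells, then (normal cells) as healthy, pyknosed or fragmented nuclei, and finally (pyknosed cells) as mitotic or apoptotic. Staining of live cells at seeding used Hoechst33342, BioTracker Green Microtubule Cytoskeleton Dye, MitoTracker Red and Annexin V Alexa Fluor 680, with imaging on a CQ1 microscope at 37°C and 5% CO2 after compound addition. Tubulin, mitochondrial-mass and membrane-permeability phenotypes are per cents of healthy-nucleus cells.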
# [1] = 12 h, 1 µM, compound concentration 1 uM, replicate 1
# [2] = 12 h, 1 µM, compound concentration 1 uM, replicate 2
# [3] = 12 h, 10 µM, compound concentration 10 uM, replicate 1
# [4] = 12 h, 10 µM, compound concentration 10 uM, replicate 2
# [5] = 24 h, 1 µM, compound concentration 1 uM, replicate 1
# [6] = 24 h, 1 µM, compound concentration 1 uM, replicate 2
# [7] = 24 h, 10 µM, compound concentration 10 uM, replicate 1
# [8] = 24 h, 10 µM, compound concentration 10 uM, replicate 2
# [9] = 48 h, 1 µM, compound concentration 1 uM, replicate 1
# [10] = 48 h, 1 µM, compound concentration 1 uM, replicate 2
# [11] = 48 h, 10 µM, compound concentration 10 uM, replicate 1
# [12] = 48 h, 10 µM, compound concentration 10 uM, replicate 2
compound,measurement,setting,value
O=C1NC(=O)C(c2cnc3ccccn23)=C1c1cn2c3c(cc(F)cc13)CN(C(=O)N1CCCCC1)CC2 [LY-2090314],Population Apoptotic (%),[1],37%
same,Population Fragmented Nuclei (%),[1],8%
same,Population Healthy Nuclei (%),[1],74%
same,Population Hoechst High Intensity Objects (%),[1],8%
same,Population Membrane Permeable-Phenotype (%),[1],5%
same,Population Mitochondria Different-Phenotype (%),[1],31%
same,Population Mitotic Cells (%),[1],62%
same,Population Normal (%),[1],91%
same,Population Pyknosed Nuclei (%),[1],17%
same,Population Tubulin-Different-Phenotype (%),[1],38%
same,Total Cell Count,[1],121
same,Population Apoptotic (%),[2],80%
same,Population Fragmented Nuclei (%),[2],3%
same,Population Healthy Nuclei (%),[2],87%
same,Population Hoechst High Intensity Objects (%),[2],12%
same,Population Membrane Permeable-Phenotype (%),[2],6%
same,Population Mitochondria Different-Phenotype (%),[2],16%
same,Population Mitotic Cells (%),[2],20%
same,Population Normal (%),[2],87%
same,Population Pyknosed Nuclei (%),[2],9%
same,Population Tubulin-Different-Phenotype (%),[2],22%
same,Total Cell Count,[2],85
same,Population Apoptotic (%),[3],60%
same,Population Fragmented Nuclei (%),[3],13%
same,Population Healthy Nuclei (%),[3],73%
same,Population Hoechst High Intensity Objects (%),[3],18%
same,Population Membrane Permeable-Phenotype (%),[3],44%
same,Population Mitochondria Different-Phenotype (%),[3],95%
same,Population Mitotic Cells (%),[3],40%
same,Population Normal (%),[3],81%
same,Population Pyknosed Nuclei (%),[3],13%
same,Population Tubulin-Different-Phenotype (%),[3],99%
same,Total Cell Count,[3],153
same,Population Apoptotic (%),[4],100%
same,Population Fragmented Nuclei (%),[4],9%
same,Population Healthy Nuclei (%),[4],74%
same,Population Hoechst High Intensity Objects (%),[4],10%
same,Population Membrane Permeable-Phenotype (%),[4],40%
same,Population Mitochondria Different-Phenotype (%),[4],96%
same,Population Mitotic Cells (%),[4],0%
same,Population Normal (%),[4],89%
same,Population Pyknosed Nuclei (%),[4],16%
same,Population Tubulin-Different-Phenotype (%),[4],96%
same,Total Cell Count,[4],63
same,Population Apoptotic (%),[5],36%
same,Population Fragmented Nuclei (%),[5],13%
same,Population Healthy Nuclei (%),[5],64%
same,Population Hoechst High Intensity Objects (%),[5],3%
same,Population Membrane Permeable-Phenotype (%),[5],3%
same,Population Mitochondria Different-Phenotype (%),[5],21%
same,Population Mitotic Cells (%),[5],63%
same,Population Normal (%),[5],96%
same,Population Pyknosed Nuclei (%),[5],21%
same,Population Tubulin-Different-Phenotype (%),[5],25%
same,Total Cell Count,[5],124
same,Population Apoptotic (%),[6],80%
same,Population Fragmented Nuclei (%),[6],4%
same,Population Healthy Nuclei (%),[6],87%
same,Population Hoechst High Intensity Objects (%),[6],13%
same,Population Membrane Permeable-Phenotype (%),[6],7%
same,Population Mitochondria Different-Phenotype (%),[6],22%
same,Population Mitotic Cells (%),[6],20%
same,Population Normal (%),[6],86%
same,Population Pyknosed Nuclei (%),[6],8%
same,Population Tubulin-Different-Phenotype (%),[6],18%
same,Total Cell Count,[6],82
same,Population Apoptotic (%),[7],71%
same,Population Fragmented Nuclei (%),[7],20%
same,Population Healthy Nuclei (%),[7],59%
same,Population Hoechst High Intensity Objects (%),[7],18%
same,Population Membrane Permeable-Phenotype (%),[7],62%
same,Population Mitochondria Different-Phenotype (%),[7],98%
same,Population Mitotic Cells (%),[7],28%
same,Population Normal (%),[7],81%
same,Population Pyknosed Nuclei (%),[7],19%
same,Population Tubulin-Different-Phenotype (%),[7],100%
same,Total Cell Count,[7],171
same,Population Apoptotic (%),[8],81%
same,Population Fragmented Nuclei (%),[8],11%
same,Population Healthy Nuclei (%),[8],64%
same,Population Hoechst High Intensity Objects (%),[8],4%
same,Population Membrane Permeable-Phenotype (%),[8],37%
same,Population Mitochondria Different-Phenotype (%),[8],96%
same,Population Mitotic Cells (%),[8],18%
same,Population Normal (%),[8],95%
same,Population Pyknosed Nuclei (%),[8],24%
same,Population Tubulin-Different-Phenotype (%),[8],96%
same,Total Cell Count,[8],72
same,Population Apoptotic (%),[9],55%
same,Population Fragmented Nuclei (%),[9],15%
same,Population Healthy Nuclei (%),[9],63%
same,Population Hoechst High Intensity Objects (%),[9],3%
same,Population Membrane Permeable-Phenotype (%),[9],7%
same,Population Mitochondria Different-Phenotype (%),[9],22%
same,Population Mitotic Cells (%),[9],44%
same,Population Normal (%),[9],96%
same,Population Pyknosed Nuclei (%),[9],21%
same,Population Tubulin-Different-Phenotype (%),[9],12%
same,Total Cell Count,[9],117
same,Population Apoptotic (%),[10],72%
same,Population Fragmented Nuclei (%),[10],8%
same,Population Healthy Nuclei (%),[10],79%
same,Population Hoechst High Intensity Objects (%),[10],7%
same,Population Membrane Permeable-Phenotype (%),[10],11%
same,Population Mitochondria Different-Phenotype (%),[10],17%
same,Population Mitotic Cells (%),[10],27%
same,Population Normal (%),[10],92%
same,Population Pyknosed Nuclei (%),[10],12%
same,Population Tubulin-Different-Phenotype (%),[10],19%
same,Total Cell Count,[10],82
same,Population Apoptotic (%),[11],95%
same,Population Fragmented Nuclei (%),[11],33%
same,Population Healthy Nuclei (%),[11],39%
same,Population Hoechst High Intensity Objects (%),[11],20%
same,Population Membrane Permeable-Phenotype (%),[11],68%
same,Population Mitochondria Different-Phenotype (%),[11],93%
same,Population Mitotic Cells (%),[11],5%
same,Population Normal (%),[11],79%
same,Population Pyknosed Nuclei (%),[11],26%
same,Population Tubulin-Different-Phenotype (%),[11],100%
same,Total Cell Count,[11],221
same,Population Apoptotic (%),[12],83%
same,Population Fragmented Nuclei (%),[12],12%
same,Population Healthy Nuclei (%),[12],72%
same,Population Hoechst High Intensity Objects (%),[12],11%
same,Population Membrane Permeable-Phenotype (%),[12],48%
same,Population Mitochondria Different-Phenotype (%),[12],89%
same,Population Mitotic Cells (%),[12],16%
same,Population Normal (%),[12],88%
same,Population Pyknosed Nuclei (%),[12],15%
same,Population Tubulin-Different-Phenotype (%),[12],89%
same,Total Cell Count,[12],93
